Laboratory results published in ChEMBL document CHEMBL1130099, “Stabilized analogs of thymopentin. 2. 1,2- and 3,4-ketomethylene pseudopeptides” (J Med Chem, 1997).

What was measured:
[1] = system: CCRF-CEM; test: Ability to bound CEM cell measured as competition for displacement of radiolabeled Thymopentin from the receptor; format: functional, Homo sapiens
How it was run: (§1)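 CEM cells at 5×10^6 cells/0.1 mL binding buffer, given unlabeled peptide over 10^-6 to 10^-3 M plus radiolabeled thymopentin (548 000 cpm), 30 min at 25 °C. Diluted with ice-cold buffer, washed twice by centrifugation, bound counts by scintillation. Efficacy = (total thymopentin binding − counts after competition)/(reduction by authentic thymopentin); mean ± SEM over repeated trials.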

[2] = system: CCRF-CEM; test: Binding efficacy expressed as counts remaining after competition was subtracted from total of Thymopentin and divided by the counts reduced by authentic Thymopentin; format: functional, Homo sapiens; how it was run: as §1
[3] = The plasma half life of compound was determined on heparin prepared by human plasma; Not degraded; details: in vivo
[4] = species: Mus musculus; test: The plasma half life of compound was determined on heparin prepared by mouse plasma; Not degraded; format: ADME
How it was run: (§2)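 Half-life in heparinized mouse plasma: peptide incubated for variable times, then parent decrease and degradation products resolved and quantified by HPLC absorbance.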

[5] = The plasma half life of compound was determined on heparin prepared by human plasma.
[6] = The plasma half life of compound was determined on heparin prepared by mouse plasma.; format: ADME; how it was run: as §2
[7] = The plasma half life of compound was determined on EDTA prepared by mouse plasma.; format: ADME
How it was run: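 Peptide incubated in EDTA-treated mouse plasma for variable times. Loss of parent and appearance of degradation products quantified by HPLC with absorbance detection; half-life in min.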

SMILES	Binding competition [1] [mean counts]	Binding [2] [%]	further results
CC(C)[C@H](CC(=O)[C@H](CC(=O)O)NC(=O)[C@@H]1CCCN1C(=O)[C@H](N)CCCN=C(N)N)C(=O)N[C@@H](Cc1ccccc1)C(=O)O	1686	72	
CCCC[C@H](CC(=O)[C@@H](N)CCCN=C(N)N)C(=O)N[C@@H](CC(=O)O)C(=O)N[C@@H](C(=O)N[C@@H](Cc1ccccc1)C(=O)O)C(C)C	1713	71	
CC(C)[C@H](CC(=O)[C@H](CC(=O)O)NC(=O)[C@H](CCCCN)N(C)C(=O)[C@@H](N)CCCN=C(N)N)C(=O)N[C@@H](Cc1ccccc1)C(=O)O	2820	13	T1/2 [3]: Not degraded; T1/2 [4]: Not degraded
CC(C)[C@H](CC(=O)[C@H](CC(=O)O)NC(=O)[C@@H]1CCCN1C(=O)[C@H](N)CCCN=C(N)N)C(=O)N[C@@H](Cc1ccccc1)C(N)=O	2692	20	
CCCC[C@H](CC(=O)[C@@H](N)CCCN=C(N)N)C(=O)N[C@@H](CC(=O)O)C(=O)N[C@H](C(=O)N[C@@H](Cc1ccccc1)C(=O)O)C(C)C (stereo in doubt; 2a-A)	2222	44	half-life [5]: 12.5 min
CCCC[C@H](CC(=O)[C@@H](N)CCCN=C(N)N)C(=O)N[C@@H](CC(=O)O)C(=O)N[C@H](C(=O)N[C@@H](Cc1ccccc1)C(=O)O)C(C)C (stereo in doubt; 2a-B)	2176	47	
CCCC[C@H](CC(=O)[C@@H](N)CCCN=C(N)N)C(=O)N[C@@H](CC(=O)O)C(=O)N[C@H](C(=O)N[C@@H](Cc1ccccc1)C(=O)O)C(C)C (stereo in doubt; 2a-C)	2687	20	
CCCC[C@H](CC(=O)[C@@H](N)CCCN=C(N)N)C(=O)N[C@@H](CC(=O)O)C(=O)N[C@H](C(=O)N[C@@H](Cc1ccccc1)C(=O)O)C(C)C (stereo in doubt; 2a-D)	2333	39	
CCCC[C@H](CC(=O)[C@@H](N)CCCN=C(N)N)C(=O)N[C@@H](CC(=O)O)C(=O)N[C@H](C(=O)N[C@@H](Cc1ccccc1)C(N)=O)C(C)C (stereo in doubt; 2b-A)	3627		
CCCC[C@H](CC(=O)[C@@H](N)CCCN=C(N)N)C(=O)N[C@@H](CC(=O)O)C(=O)N[C@H](C(=O)N[C@@H](Cc1ccccc1)C(N)=O)C(C)C (stereo in doubt; 2b-B)	3648	0	
CC(C)[C@H](CC(=O)[C@H](CC(=O)O)NC(=O)[C@H](CCCCN)NC(=O)[C@@H](N)CCCN=C(N)N)C(=O)N[C@@H](Cc1ccccc1)C(=O)O (stereo in doubt; 3a-A)	844	115	half-life [6]: 2.4 min; half-life [7]: 5.8 min; half-life [5]: 2.7 min
CC(C)[C@H](CC(=O)[C@H](CC(=O)O)NC(=O)[C@H](CCCCN)NC(=O)[C@@H](N)CCCN=C(N)N)C(=O)N[C@@H](Cc1ccccc1)C(=O)O (stereo in doubt; 3a-B)	1091	103	
CCCC[C@H](NC(=O)[C@@H](N)CCCN=C(N)N)C(=O)N[C@@H](CC(=O)O)C(=O)C[C@H](C(=O)N[C@@H](Cc1ccccc1)C(=O)O)C(C)C (stereo in doubt; 3b-A)	1232	96	
CCCC[C@H](NC(=O)[C@@H](N)CCCN=C(N)N)C(=O)N[C@@H](CC(=O)O)C(=O)C[C@H](C(=O)N[C@@H](Cc1ccccc1)C(=O)O)C(C)C (stereo in doubt; 3b-B)	1447	85	
C[C@H](CC(=O)[C@H](CC(=O)O)NC(=O)[C@H](CCCCN)NC(=O)[C@@H](N)CCCN=C(N)N)C(=O)N[C@@H](Cc1ccccc1)C(=O)O (stereo in doubt; 3e-A)	2172	47	
C[C@H](CC(=O)[C@H](CC(=O)O)NC(=O)[C@H](CCCCN)NC(=O)[C@@H](N)CCCN=C(N)N)C(=O)N[C@@H](Cc1ccccc1)C(=O)O (stereo in doubt; 3e-B)	2606	24	
